Assay results reported in ChEMBL document CHEMBL2331545, “Synthesis of antioxidants for prevention of age-related macular degeneration” (J Nat Prod, 2013).
Activity calls are given as the source filed them. The rule behind the calls is not given here.

What was measured:
[1] = Inhibition of A2E photooxidation at 100 uM after 5 mins by reversed-phase HPLC analysis; format: functional
Procedure, shortened: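 Cell-free assay: A2E (200 µM DMSO stock) added to DPBS, antioxidant from DMSO solution added to 100 µM final. Irradiated at 430 nm (2.8 mW/cm2) for 5 min. Samples diluted with EtOH and analysed by reversed-phase HPLC under dim red light. Percent photooxidation taken as A2E loss relative to unirradiated samples.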

[2] = test system: ARPE-19; assay: Inhibition of intracellular A2E photooxidation in human ARPE19 cells at 20 uM after 18 days; format: functional, cell-based
Procedure, shortened: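 ARPE-19 cells (lacking endogenous A2E) grown to confluence for 5 days, then fed 10 µM synthetic A2E for 18 days in medium with 10% FBS. Antioxidant at 20 µM present on days 10–18. Cells washed in DPBS and irradiated at 430 nm (2.8 mW/cm2) for 10 min. Trypsinised, counted, dried, methanol-extracted. A2E quantified by reversed-phase HPLC; loss versus unirradiated cells gave percent photooxidation.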

SMILES | inhibition [1] | inhibition [2]
O=c1c(O)c(-c2ccc(O)c(O)c2)oc2cc(O)cc(O)c12 | Active | Active
O=c1c(O)c(-c2ccc(O)c(O)c2)oc2c(CN3CCOCC3)c(O)cc(O)c12 | Active | Active
O=c1c(O)c(-c2ccc(O)c(O)c2)oc2c(CN3CCN(Cc4c(O)cc(O)c5c(=O)c(O)c(-c6ccc(O)c(O)c6)oc45)CC3)c(O)cc(O)c12 | Active | Active
CN(CCN(C)Cc1c(O)cc(O)c2c(=O)c(O)c(-c3ccc(O)c(O)c3)oc12)Cc1c(O)cc(O)c2c(=O)c(O)c(-c3ccc(O)c(O)c3)oc12 | Active | Active
O=c1c(O)c(-c2ccc(O)c(O)c2)oc2c(CN3CCc4cc(O)c(O)cc4C3)c(O)cc(O)c12 | Active | Active
